Rows were chosen to be rich in hits. Some 2.9% of all compounds tested hit in one or more screens of this group.
TRPC4 act: activators of mouse TRPC4 channel; Q9QUQ5; HEK293 TRPC4beta/mu-opioid, Fluo4 calcium fluorescence; stronger effect = higher value; B-score at 10 µM; actives 0.49% (n = 310,000); AID 2237;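 active = B-score above 5 SD of library B-scores, and initial fluorescence ratio not above library mean plus 5 SD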;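 also: positive B-score marks a calcium rise read as TRPC4 activation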
Target sequence (Q9QUQ5 whole entry, looked up): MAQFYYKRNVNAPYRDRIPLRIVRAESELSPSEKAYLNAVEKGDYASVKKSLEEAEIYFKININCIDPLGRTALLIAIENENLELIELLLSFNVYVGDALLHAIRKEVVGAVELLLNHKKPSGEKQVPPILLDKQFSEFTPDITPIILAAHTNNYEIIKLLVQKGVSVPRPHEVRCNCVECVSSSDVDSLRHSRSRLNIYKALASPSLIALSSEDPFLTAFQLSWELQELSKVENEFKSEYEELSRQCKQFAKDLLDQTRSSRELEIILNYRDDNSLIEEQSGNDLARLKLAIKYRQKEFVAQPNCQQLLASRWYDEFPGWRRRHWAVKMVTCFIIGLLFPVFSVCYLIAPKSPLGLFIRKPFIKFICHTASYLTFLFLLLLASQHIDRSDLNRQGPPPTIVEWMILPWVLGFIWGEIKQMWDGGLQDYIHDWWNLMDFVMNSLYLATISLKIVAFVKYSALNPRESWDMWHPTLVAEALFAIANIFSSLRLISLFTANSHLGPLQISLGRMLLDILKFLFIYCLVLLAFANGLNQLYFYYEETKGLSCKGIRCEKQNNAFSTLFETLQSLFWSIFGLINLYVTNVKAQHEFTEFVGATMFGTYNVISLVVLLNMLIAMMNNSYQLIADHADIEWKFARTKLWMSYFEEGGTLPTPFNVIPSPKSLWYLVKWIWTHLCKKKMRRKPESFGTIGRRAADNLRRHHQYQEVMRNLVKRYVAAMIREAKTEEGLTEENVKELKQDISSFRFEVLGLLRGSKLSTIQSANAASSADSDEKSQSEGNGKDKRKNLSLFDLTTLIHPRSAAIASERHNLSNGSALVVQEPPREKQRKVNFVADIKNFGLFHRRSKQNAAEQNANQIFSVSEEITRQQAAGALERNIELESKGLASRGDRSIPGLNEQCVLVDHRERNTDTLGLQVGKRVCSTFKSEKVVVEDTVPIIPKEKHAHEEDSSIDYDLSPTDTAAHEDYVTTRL
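Material: TRPC4beta and mu-opioid receptor HEK293 stable cells | Incubation: 45 min room-temperature Fluo4 loading, 110 s read | Detection: Kinetic Fluo4 calcium fluorescence | Measure: Integrated baseline-normalised fluorescence ratio, converted to per-well B score | Benchmarks: Low control buffer alone, high control maximal DAMGO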
Kir21 block: inhibitors of mouse Kir2.1 inward-rectifier potassium channel. actives 0.85% (n = 310,000). HEK293-Kir2.1, FluxOR thallium flux fluorescence; stronger effect = lower value. B-score at 10 µM. AID 1672;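 active = fluorescence ratio B-score at or below minus 3 SD of library scores, with starting-brightness B-score within 2 SD, cut at about -4.2 in these data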;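 also: channel flux triggered by added potassium and thallium sulfate stimulus; B-score of peak minus minimum fluorescence over baseline after thallium stimulus; more negative B-score means stronger Kir2.1 block with less thallium influx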
TRPC4 inh: blocks the mouse TRPC4 cation channel. Q9QUQ5. HEK293 TRPC4beta/mu-opioid, DAMGO-evoked Fluo4 calcium flux; stronger effect = lower value. B-score at 10 µM. actives 0.39% (n = 300,000). AID 2247;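 active = B-score over 3 SD under the library average, no early fluorescence shift, positive overall ratio signal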
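Material: HEK293 cells with stable TRPC4beta plus mu-opioid receptor expression; probe or stimulus: DAMGO in two steps, submaximal then maximal; technique: Fluo4 calcium fluorescence by kinetic imaging, 5 s 1 Hz baseline; measure: integrated fluorescence ratio relative to baseline, converted to per-well B score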
TRPC4 PAM: TRPC4 (mouse) allosteric potentiation; AID 2227; B-score at 10 µM; HEK293 TRPC4beta/mu-opioid, DAMGO EC20, Fluo-4 Ca2+ flux; stronger effect = higher value; actives 0.42% (n = 310,000);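 active = B-score of calcium response area above 5 SD of library B-scores, with initial fluorescence ratio within 5 SD of library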;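 also: B-score of integrated fluorescence ratio over time as area under calcium response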
TRPC6 inhibitor: mouse TRPC6 channel inhibition; AID 2553; actives 1.1% (n = 310,000); B-score at 10 µM; HEK293-TRPC6, membrane potential dye, ACh-evoked depolarization; stronger effect = lower value; Q61143;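 active = B-score under library mean minus 3 SD, initial fluorescence not abnormally high, positive integrated signal ratio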;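 also: B-score derived from integrated fluorescence ratio over the kinetic read; more negative B-score means stronger inhibition of depolarization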
TRPC6 act: activators of mouse TRPC6 channel; actives 0.13% (n = 310,000); HEK293-TRPC6 membrane potential dye fluorescence; stronger effect = higher value; B-score at 10 µM; AID 2550;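 active = B-score of the integrated fluorescence ratio above library mean plus 3 SD, and starting fluorescence ratio within library mean plus 5 SD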;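 also: higher score means more depolarization so channel activation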
TRPC4 sel inh 2: mouse TRPC4 off-target activity of TRPC6 inhibitors, second screen. inhibition, % at 10 µM. actives 42% (n = 920). shares compounds with TRPC6 inhibitor. AID 2776. HEK293 TRPC4/MOR, membrane potential dye fluorescence; channel activated by saturating DAMGO dose;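 active = compounds whose fluorescence signal differed from control wells by over 3 SD, either direction, in both duplicate plates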
TRPC4 spec: selectivity of TRPC6 inhibitors: effect on mouse TRPC4. shares compounds with TRPC6 inhibitor. HEK293 TRPC4/mu-opioid, membrane potential fluorescence. activity change, negative = inhibition, % at 10 µM. actives 61% (n = 920). AID 2777;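 active = rise or fall in signal beyond 3 SD of buffer-only wells in both replicate plates, either sign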;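 also: integrated kinetic ratio of fluorescence range over baseline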
HEK293 MPD ctr 2-1: parental HEK293 nonspecific activity of TRPC6 inhibitors, second screen; signal change vs control, % at 10 µM; parental HEK293 membrane potential dye fluorescence; maximal acetylcholine challenge after compound addition; actives 31% (n = 920); shares compounds with TRPC6 inhibitor;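 active = membrane potential signal moving either way by over 3 SD of the maximum-effect control, in both duplicate plates, meaning non-specific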
HEK293 MPD ctr-1: parental HEK293 nonspecific activity of TRPC6 inhibitors; shares compounds with TRPC6 inhibitor; parental HEK293 membrane potential dye fluorescence; membrane potential signal change, % at 10 µM; actives 60% (n = 920); AID 2780;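 active = membrane potential signal shifting up or down by more than 3 SD of buffer-only wells, on both duplicate plates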
HEK293 MPD ctr-2: checks TRPC6 modulator effects in parental HEK293 cells | actives 51% (n = 2,400) | AID 488924 | membrane potential dye fluorescence | membrane potential signal change, % at 10 µM | shares compounds with TRPC6 inhibitor;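 active = membrane potential signal moves up or down beyond 5 SD from buffer-only wells, on both duplicate plates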
HEK293 MPD ctr 2-2: second counter-screen for TRPC6 modulators: effect in parental HEK293 cells | AID 488926 | shares compounds with TRPC6 inhibitor | membrane potential dye fluorescence; after compound, maximal acetylcholine stimulation | actives 14% (n = 2,400) | inhibition, % at 10 µM;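 active = membrane potential signal drops by more than 5 SD from the mean control signal, in both duplicate plates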;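 also: plate controls were acetylcholine ECmax control wells for no effect and buffer only wells for full effect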
TRPC4/MOR mod: selectivity of TRPC6 modulators against mouse TRPC4; actives 69% (n = 2,400); shares compounds with TRPC6 inhibitor; HEK293 TRPC4/mu-opioid, membrane potential fluorescence; AID 488927; percent change from control (negative = decrease, positive = increase), % at 10 µM;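 active = membrane potential signal moved up or down beyond 5 SD of buffer control wells, in both duplicate plates, actives on both sides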;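 also: plate controls were assay buffer wells for no effect and DAMGO maximal-effect wells for full effect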
TRPC4 ctr inh 2: second check of whether TRPC6 modulators also affect mouse TRPC4. shares compounds with TRPC6 inhibitor. HEK293 TRPC4/mu-opioid, membrane potential dye fluorescence; stimulated with maximal-effect DAMGO. inhibition, % at 10 µM. actives 55% (n = 2,400). AID 488928;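 active = drop in membrane potential signal beyond 5 SD of the control wells in both duplicate plates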;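 also: TRPC4 counter screen for TRPC6 hits run under conditions tuned for TRPC6 not TRPC4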
TRPC6 block conf: confirmation of mouse TRPC6 inhibitors; shares compounds with TRPC6 inhibitor; HEK293-TRPC6, membrane potential dye, ACh-evoked depolarization; inhibition, % at 10 µM; actives 43% (n = 3,300); AID 488960;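 active = fluorescence ratio falls more than 5 SD below the full-stimulation control mean, in both duplicate runs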;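 also: integrated fluorescence ratio of peak minus minimum over baseline after agonist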
TRPC6 act conf: confirmation of mouse TRPC6 activators; HEK293-TRPC6 membrane potential dye fluorescence, FDSS; actives 11% (n = 2,800); shares compounds with TRPC6 inhibitor; activation, % at 10 µM;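 active = ratio signal rise beyond 5 SD above unstimulated control wells' mean, seen in both duplicate runs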;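 also: plate controls were buffer EC0 wells for no effect and acetylcholine ECmax response for full effect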
* marks the source's active call; other numbers are inactive results; i = inactive; / = no result given.

SMILES	TRPC4 act	Kir21 block	TRPC4 inh	TRPC4 PAM	TRPC6 inhibitor	TRPC6 act	HEK293 MPD ctr-2	HEK293 MPD ctr 2-2	TRPC4/MOR mod	TRPC4 ctr inh 2	TRPC6 block conf	others
COc1ccc(-c2cnc(NCc3cc4c(cc3[N+](=O)[O-])OCO4)n2C)cc1	i	-0.1	i	i	-5.6*	i	i	i	i	44%*	i	TRPC6 act conf=i
COc1ccc(-c2cc(=Nc3ccc(C)cc3)c3ccccc3o2)cc1	i	-6.1*	i	i	-8.8*	i	/	/	/	/	i	TRPC4 sel inh 2=i;TRPC4 spec=-12%*;HEK293 MPD ctr 2-1=i;HEK293 MPD ctr-1=i;TRPC6 act conf=i
CN(C)CCCN(C(=O)COc1ccccc1)c1nc2c(F)cccc2s1	i	0.06	i	i	-5*	i	i	i	-16%*	84%*	38%*	TRPC6 act conf=i
CN1CCCN(C(=O)c2cccc(Cl)c2)CC1	i	1.7	i	i	i	i	/	/	/	/	/
CC(C(=O)NCCS(=O)(=O)c1ccc(Br)cc1)S(=O)(=O)c1ccc(Cl)cc1 (stereo unspecified)	i	-0.02	i	i	i	i	/	/	/	/	/
CCOC(=O)N1C(=O)C2(CCCCC2)N(c2ccccc2Cl)C1=S	i	0.29	i	i	i	i	/	/	/	/	/
CC(O)(CC(=O)O)CC(=O)O	i	-0.06	i	i	i	i	/	/	/	/	/
COc1cccc(NS(=O)(=O)c2ccc(-n3cccn3)cc2)c1	i	1.2	i	i	i	i	/	/	/	/	/
N=c1c(-c2nc3ccccc3[nH]2)cc(C(=O)c2cccs2)nn1-c1ccc(Cl)cc1	i	0.05	i	i	-6.2*	i	i	i	-19%*	56%*	i	TRPC6 act conf=i
c1ccc(-c2oc3ncnc(NCCCn4ccnc4)c3c2-c2ccccc2)cc1	i	-2.4	i	i	i	i	/	/	/	/	/

Screens deposited in PubChem by Johns Hopkins Ion Channel Center.
